Measured values taken from paper PMC2077835 (Drug metabolism and disposition: the biological fate of …, 2006).

Target: CYP2E1 (Homo sapiens, UniProt P05181)
Assay: Inhibition of P450 activities by DB289: lauric acid 11-hydroxylation
Format: in vitro ADME
Settings: 3.0 μM DB289, pooled HLMs 0.25 mg/ml
In short: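 Test compound (3.0 μM) was preincubated 0 and 15 min with pooled microsomes (0.25 mg/ml) and 2 mM NADPH (final concentrations). A P450-selective marker substrate was then added and marker activity measured. Reference selective chemical inhibitors were run for comparison (none for CYP4A11). Solvent-only controls.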

Sequence of CYP2E1 (P05181 whole entry): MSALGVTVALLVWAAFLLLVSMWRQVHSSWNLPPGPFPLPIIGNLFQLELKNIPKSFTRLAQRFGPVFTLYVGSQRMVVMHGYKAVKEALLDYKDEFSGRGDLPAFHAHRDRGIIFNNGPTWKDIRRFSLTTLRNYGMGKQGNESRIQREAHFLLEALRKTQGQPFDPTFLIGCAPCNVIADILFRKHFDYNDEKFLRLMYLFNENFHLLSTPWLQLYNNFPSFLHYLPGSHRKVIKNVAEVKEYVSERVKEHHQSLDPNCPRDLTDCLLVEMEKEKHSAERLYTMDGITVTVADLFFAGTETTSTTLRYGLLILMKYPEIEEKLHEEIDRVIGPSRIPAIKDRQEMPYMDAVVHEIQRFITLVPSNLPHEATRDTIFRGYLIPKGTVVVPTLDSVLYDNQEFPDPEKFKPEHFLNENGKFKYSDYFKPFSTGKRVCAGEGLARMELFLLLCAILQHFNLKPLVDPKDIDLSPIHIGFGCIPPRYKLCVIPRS

- inhibition of CYP2E1 activity: minimal to no inhibition
Structure (SMILES): CON=C(N)c1ccc(-c2ccc(-c3ccc(C(N)=NOC)cc3)o2)cc1 [DB289, 2,5-bis(4-amidinophenyl)furan-bis-O-methylamidoxime]
